# ChEMBL document CHEMBL1777717, “Potent and selective oxindole-based vasopressin 1b receptor antagonists with improved pharmacokinetic properties” (Bioorg Med Chem Lett, 2011)
# The source made the active and inactive calls. The calls are words filed in the database; no cut-off is given here.
# How the values were obtained:
# Vasopressin V1b receptor = target: T1, Vasopressin V1b receptor (Homo sapiens, UniProt P47901); experiment: Displacement of [3H]AVP from human vasopressin V1b receptor expressed in CHO cells by scintillation counting; type: cell-based
# T1 sequence (P47901 whole entry): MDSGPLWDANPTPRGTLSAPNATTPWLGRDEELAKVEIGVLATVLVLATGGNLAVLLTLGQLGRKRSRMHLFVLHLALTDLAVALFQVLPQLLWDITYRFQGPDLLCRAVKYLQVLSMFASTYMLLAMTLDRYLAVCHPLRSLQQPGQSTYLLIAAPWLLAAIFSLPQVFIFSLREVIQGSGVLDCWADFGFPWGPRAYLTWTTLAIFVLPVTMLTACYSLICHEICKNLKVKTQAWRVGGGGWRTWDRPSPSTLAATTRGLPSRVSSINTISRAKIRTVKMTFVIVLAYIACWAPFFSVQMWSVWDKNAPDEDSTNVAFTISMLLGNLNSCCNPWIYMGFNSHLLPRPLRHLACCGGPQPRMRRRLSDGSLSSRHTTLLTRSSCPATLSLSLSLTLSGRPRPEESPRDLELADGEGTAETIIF
# Homo sapiens [1] = species: Homo sapiens; experiment: Selectivity ratio of Ki for human vasopressin V1b receptor over Ki for human vasopressin V1a receptor
# Oxytocin receptor = target: T2, Oxytocin receptor (Homo sapiens, UniProt P30559); experiment: Displacement of radiolabeled oxytocin from human oxytocin receptor expressed in CHO cells by scintillation counting; type: cell-based
# T2 sequence (P30559 whole entry): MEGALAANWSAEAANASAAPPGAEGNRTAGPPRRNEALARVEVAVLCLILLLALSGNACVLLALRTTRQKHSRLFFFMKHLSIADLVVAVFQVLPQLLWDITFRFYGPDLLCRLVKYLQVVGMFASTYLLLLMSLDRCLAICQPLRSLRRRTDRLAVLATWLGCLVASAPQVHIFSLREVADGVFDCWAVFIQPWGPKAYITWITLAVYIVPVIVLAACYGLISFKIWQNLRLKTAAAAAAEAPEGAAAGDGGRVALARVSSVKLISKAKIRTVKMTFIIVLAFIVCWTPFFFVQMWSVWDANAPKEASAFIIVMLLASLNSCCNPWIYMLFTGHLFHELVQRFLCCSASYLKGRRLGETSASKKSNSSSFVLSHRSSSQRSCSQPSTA
# In short: (§1)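 Ki from radioligand displacement at the human receptor, run per a previously published protocol; each value is the mean of at least two experiments.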
# Homo sapiens [2] = species: Homo sapiens; experiment: Selectivity ratio of Ki for human vasopressin V1b receptor over Ki for human oxytocin receptor
# Homo sapiens [3] = species: Homo sapiens; experiment: Selectivity ratio of Ki for human vasopressin V1b receptor over Ki for human vasopressin V2 receptor
# Vasopressin V2 receptor = Vasopressin V2 receptor (Homo sapiens, UniProt P30518); experiment: Displacement of [3H]AVP from human vasopressin V2 receptor expressed in CHO cells by scintillation counting; type: cell-based; in short: as §1
# Vasopressin V2 receptor, sequence (P30518 whole entry): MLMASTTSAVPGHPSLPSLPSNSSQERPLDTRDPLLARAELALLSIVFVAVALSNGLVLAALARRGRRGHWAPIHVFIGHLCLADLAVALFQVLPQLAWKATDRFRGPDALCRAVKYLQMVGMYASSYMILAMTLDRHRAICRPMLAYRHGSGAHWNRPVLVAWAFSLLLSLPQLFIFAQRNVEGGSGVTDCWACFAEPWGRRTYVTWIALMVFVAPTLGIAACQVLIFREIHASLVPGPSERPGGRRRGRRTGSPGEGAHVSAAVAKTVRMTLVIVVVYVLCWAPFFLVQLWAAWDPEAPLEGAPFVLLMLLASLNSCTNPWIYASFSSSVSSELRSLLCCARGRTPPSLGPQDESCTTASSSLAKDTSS
# [4] = Intrinsic clearance in rat liver microsomes measured up to 40 mins by HPLC-MS method; type: ADME, Microsome
# In short: (§2)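 Intrinsic clearance determined by liver microsome incubation using a previously published procedure, reported in µL/min/mg; each value is the mean of at least two experiments.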
# [5] = Intrinsic clearance in human liver microsomes measured up to 40 mins by HPLC-MS method; type: ADME, Microsome; in short: as §2
# Vasopressin V1a receptor = Vasopressin V1a receptor (Homo sapiens, UniProt P37288); experiment: Displacement of [3H]AVP from human vasopressin V1a receptor expressed in CHO cells by scintillation counting; type: cell-based; in short: as §1
# Vasopressin V1a receptor, sequence (P37288 whole entry): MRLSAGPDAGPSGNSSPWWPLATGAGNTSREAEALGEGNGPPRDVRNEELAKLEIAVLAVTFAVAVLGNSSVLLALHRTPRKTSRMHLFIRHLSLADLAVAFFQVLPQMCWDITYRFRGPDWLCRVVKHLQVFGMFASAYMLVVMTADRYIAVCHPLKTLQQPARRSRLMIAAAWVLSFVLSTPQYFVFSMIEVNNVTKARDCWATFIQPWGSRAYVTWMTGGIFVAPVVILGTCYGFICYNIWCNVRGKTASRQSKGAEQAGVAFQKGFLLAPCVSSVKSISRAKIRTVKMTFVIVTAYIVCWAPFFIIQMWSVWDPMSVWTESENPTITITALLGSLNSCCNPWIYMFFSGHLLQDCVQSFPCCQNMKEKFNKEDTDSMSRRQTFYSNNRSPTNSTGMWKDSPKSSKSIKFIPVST
# [6] = Clearance in rat plasma at 2 mg/kg, iv; type: ADME, organism-based; parameters: dose 2 mg/kg, route intravenous
# [7] = Terminal half life in rat at 2 mg/kg, iv; type: ADME, organism-based; parameters: dose 2 mg/kg, route intravenous; details: in vivo, read-out: beta t1/2 (converted)
# [8] = Ratio of AUC in brain to plasma in rat at 10 mg/kg, ip; type: ADME, organism-based; parameters: dose 10 mg/kg, route intraperitoneal; details: brain and plasma, read-out: Ratio AUC
# [9] = Oral bioavailability in rat plasma at 10 mg/kg; type: ADME, organism-based
# [10] = Volume of distribution at steady state in rat at 2 mg/kg, iv; type: ADME, organism-based; parameters: dose 2 mg/kg, route intravenous; details: in vivo, read-out: Vdss
# Rattus norvegicus = experiment: Antidepressant activity in rat at 3 mg/kg, ip by forced swimming test; type: functional, organism-based; parameters: dose 3 mg/kg
Structure (SMILES),Ki (Vasopressin V1b receptor) [nM],Ratio Ki (Homo sapiens [1]),Ki (Oxytocin receptor) [nM],Ratio Ki (Homo sapiens [2]),Ratio Ki (Homo sapiens [3]),Ki (Vasopressin V2 receptor) [nM],microsomal CLint [4] [µL/min/mg],microsomal CLint [5] [µL/min/mg],Ki (Vasopressin V1a receptor) [nM],clearance [6] [L/h/kg],half-life [7] [h],Kp [8],bioavailability [9] [%],Vd [10] [L/kg],Activity (Rattus norvegicus)
COc1ccc(S(=O)(=O)N2C(=O)[C@@](c3cccnc3OC)(N3CCCC3c3ncco3)c3cc(Cl)ccc32)c(OC)c1 (mixture of isomers),101,–,–,–,–,–,–,–,–,–,–,–,–,–,–
COc1ccc(S(=O)(=O)N2C(=O)[C@@](c3cccnc3OC)(N3CCCC3c3nccs3)c3cc(Cl)ccc32)c(OC)c1 (mixture of isomers),276,–,–,–,–,–,476,373,–,–,–,–,–,–,–
COc1ccc(S(=O)(=O)N2C(=O)[C@@](c3cccnc3OC)(N3CCCC3c3ccccc3)c3cc(Cl)ccc32)c(OC)c1 (mixture of isomers),> 10000,–,–,–,–,–,–,–,–,–,–,–,–,–,–
COc1ccc(S(=O)(=O)N2C(=O)[C@@](c3cccnc3OC)(N3CCC[C@H]3c3ncco3)c3cc(Cl)ccc32)cc1,20,–,–,–,–,–,356,75,–,–,–,–,–,–,–
COc1ccc(S(=O)(=O)N2C(=O)[C@@](c3ccccc3OC)(N3C[C@H](O)C[C@H]3C(=O)N(C)C)c3cc(Cl)ccc32)c(OC)c1,–,–,–,–,–,–,432,343,–,5.2,0.5,0.03,12,2.8,–
COc1ccc(S(=O)(=O)N2C(=O)[C@@](c3nccnc3OC)(N3C[C@H](O)C[C@H]3C(=O)N(C)C)c3cc(Cl)ccc32)c(OC)c1,26,–,271,–,–,> 1000,1030,302,500,–,–,–,–,–,–
COc1ccc(S(=O)(=O)N2C(=O)[C@@](c3cc(CN(C)C)ccc3OC)(N3CCC[C@H]3c3ncco3)c3cc(Cl)ccc32)cc1,2,–,115,–,–,> 1000,217,204,289,–,–,–,–,–,–
COc1ccc(S(=O)(=O)N2C(=O)[C@@](c3cccnc3OC)(N3CCCC3c3ccccn3)c3cc(Cl)ccc32)c(OC)c1 (mixture of isomers),786,–,–,–,–,–,702,183,–,–,–,–,–,–,–
COc1ccc(S(=O)(=O)N2C(=O)[C@@](c3cccnc3OC)(N3CCCC3c3cccs3)c3cc(Cl)ccc32)c(OC)c1 (mixture of isomers),> 10000,–,–,–,–,–,–,–,–,–,–,–,–,–,–
COc1ccc(S(=O)(=O)N2C(=O)[C@@](c3cnc(OC)nc3OC)(N3C[C@H](O)C[C@H]3C(=O)N(C)C)c3cc(Cl)ccc32)c(OC)c1,5.6,–,45,–,–,636,366,203,173,–,–,–,–,–,–
COc1ccc(S(=O)(=O)N2C(=O)[C@@](c3cnccc3OC)(N3C[C@H](O)C[C@H]3C(=O)N(C)C)c3cc(Cl)ccc32)c(OC)c1,2.1,–,–,–,–,> 1000,413,158,49,–,–,–,–,–,–
CNCc1ccc(OC)c([C@@]2(N3CCC[C@H]3c3ncco3)C(=O)N(S(=O)(=O)c3ccc(OC)cc3)c3ccc(Cl)cc32)c1,3.9,–,135,–,–,> 1000,62,64,243,3,3.3,0.31,68,13,Active
COc1ccc(S(=O)(=O)N2C(=O)[C@@](c3cccnc3OC)(N3CCC[C@H]3C(=O)N(C)C)c3cc(Cl)ccc32)c(OC)c1,3.8,–,62,–,–,> 1000,446,359,219,–,–,–,–,–,–

# Continued, in another order:
Ki (Vasopressin V1b receptor) [nM],Ratio Ki (Homo sapiens [1]),Ki (Oxytocin receptor) [nM],Ratio Ki (Homo sapiens [2]),Ratio Ki (Homo sapiens [3]),Ki (Vasopressin V2 receptor) [nM],microsomal CLint [4] [µL/min/mg],microsomal CLint [5] [µL/min/mg],Ki (Vasopressin V1a receptor) [nM],Structure (SMILES),clearance [6] [L/h/kg],half-life [7] [h],Kp [8],bioavailability [9] [%],Vd [10] [L/kg],Activity (Rattus norvegicus)
0.04,> 100,7,> 100,> 100,> 1000,56,378,15,COc1ccc(S(=O)(=O)N2C(=O)[C@@](c3ccc(CN4CCN(C)CC4)cc3OC)(N3CCC[C@H]3C(=O)N(C)C)c3cc(Cl)ccc32)cc1,–,–,–,–,–,–
0.03,> 100,17,> 100,> 100,> 1000,101,506,10,COc1ccc(S(=O)(=O)N2C(=O)[C@@](c3cc(CN4CCCC4)ccc3OC)(N3CCC[C@H]3C(=O)N(C)C)c3cc(Cl)ccc32)cc1,–,–,–,–,–,–
0.81,–,45,–,–,> 1000,117,155,> 1000,COc1ccc(S(=O)(=O)N2C(=O)[C@@](c3ccc(CN4CCCC4)cc3OC)(N3CCC[C@H]3C(=O)N(C)C)c3cc(Cl)ccc32)c(OC)c1,–,–,–,–,–,–
1.3,–,42,–,–,618,446,323,55,COc1ccc(S(=O)(=O)N2C(=O)[C@@](c3cccnc3OC)(N3C[C@H](O)C[C@H]3C(=O)N(C)C)c3cc(Cl)ccc32)c(OC)c1,–,–,–,–,–,–
0.03,> 100,20,> 100,> 100,> 1000,78,414,13,COc1ccc(S(=O)(=O)N2C(=O)[C@@](c3cc(CN4CCN(C)CC4)ccc3OC)(N3CCC[C@H]3C(=O)N(C)C)c3cc(Cl)ccc32)cc1,–,–,–,–,–,–
0.08,> 100,28,> 100,> 100,> 1000,106,127,101,COc1ccc(S(=O)(=O)N2C(=O)[C@@](c3ccc(CN4CCCC4)cc3OC)(N3CCC[C@H]3C(=O)N(C)C)c3cc(Cl)ccc32)cc1,–,–,–,–,–,–
1.2,–,170,–,–,> 1000,164,80,193,COc1ccc(S(=O)(=O)N2C(=O)[C@@](c3cc(CN4CCCC4)ccc3OC)(N3CCC[C@H]3c3ncco3)c3cc(Cl)ccc32)cc1,–,–,–,–,–,–
0.26,–,29,–,–,> 1000,148,394,74,COc1ccc(S(=O)(=O)N2C(=O)[C@@](c3cc(CN4CCCC4)ccc3OC)(N3CCC[C@H]3C(=O)N(C)C)c3cc(Cl)ccc32)c(OC)c1,–,–,–,–,–,–
1.3,–,89,–,–,> 1000,56,76,231,COc1ccc(S(=O)(=O)N2C(=O)[C@@](c3cc(CN4CCN(C)CC4)ccc3OC)(N3CCC[C@H]3c3ncco3)c3cc(Cl)ccc32)cc1,–,–,–,–,–,–
